In the M2OR odorant receptor database:
Changes are numbered by the printed parent chain.

biological target: OR4D6 (Homo sapiens) (UniProt Q8NGJ1); conditions: stereoisomer not certain
Outline: (§1)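 Assay methods differ from source to source, frequently being transient luciferase assays in mammalian cell lines. For each receptor–molecule pair, the label responsive (active) applies when the original authors judged the measured signal statistically different from baseline, and non-responsive (inactive) applies otherwise.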

Chain of OR4D6 (Homo sapiens) (Q8NGJ1 whole entry): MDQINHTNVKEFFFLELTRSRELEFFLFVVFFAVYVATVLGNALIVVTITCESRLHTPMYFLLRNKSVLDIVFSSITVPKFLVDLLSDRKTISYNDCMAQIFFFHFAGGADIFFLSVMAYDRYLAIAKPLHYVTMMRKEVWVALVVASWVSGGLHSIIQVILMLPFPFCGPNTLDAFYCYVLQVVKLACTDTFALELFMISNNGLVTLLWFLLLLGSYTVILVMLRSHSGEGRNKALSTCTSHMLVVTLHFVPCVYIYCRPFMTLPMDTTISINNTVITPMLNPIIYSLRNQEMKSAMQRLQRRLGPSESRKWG

Odorant receptor agonist call, inactive:
CCCCCC(=O)C(C)C(C)=O (centres undefined), CC(CO)CS (centres undefined), CCCC(S)CCOC(C)=O (centres undefined), CC1=NC(C)C(C)S1 (centres undefined), CC1=C(O)C(=O)OC1C (centres undefined), CCCCC(S)C(C)CO (centres undefined), CC1CCCCCCCCCCCCC(=O)C1 (centres undefined), CC(=O)c1c(C)c([N+](=O)[O-])c(C(C)(C)C)c([N+](=O)[O-])c1C, CCCCCCC=CCCC=O, CC1=C(O)C(=O)C(C)O1 (centres undefined), Cc1cnc(C)c(C)n1, CCC1OC(C)=C(O)C1=O (centres undefined), CCC(S)C(C)CO (centres undefined), CCC1OC(=O)C(O)=C1C (centres undefined), CCCCCC(S)C(C)CO (centres undefined)

test system: OR4D6; conditions: stereoisomer not certain
Sequence (as listed by the source): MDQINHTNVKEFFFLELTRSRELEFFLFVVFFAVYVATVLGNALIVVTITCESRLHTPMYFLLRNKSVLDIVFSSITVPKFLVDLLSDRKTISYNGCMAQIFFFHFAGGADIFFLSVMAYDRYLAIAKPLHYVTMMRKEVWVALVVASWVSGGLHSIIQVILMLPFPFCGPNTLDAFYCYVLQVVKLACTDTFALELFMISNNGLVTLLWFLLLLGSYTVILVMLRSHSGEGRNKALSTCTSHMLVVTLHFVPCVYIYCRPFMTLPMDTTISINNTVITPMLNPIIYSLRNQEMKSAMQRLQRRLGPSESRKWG
Outline: as §1

Odorant receptor agonist call, inactive:
CCCC(S)CCOC(C)=O (centres undefined), CC1=NC(C)C(C)S1 (centres undefined), CC1=C(O)C(=O)OC1C (centres undefined), CCCCCCC=CCCC=O, CC1=C(O)C(=O)C(C)O1 (centres undefined), Cc1cnc(C)c(C)n1, CCC1OC(C)=C(O)C1=O (centres undefined), CCC1OC(=O)C(O)=C1C (centres undefined)

biological target: OR4D9 (Homo sapiens) (UniProt Q8NGE8); conditions: stereoisomer not certain
Sequence (Q8NGE8 whole entry): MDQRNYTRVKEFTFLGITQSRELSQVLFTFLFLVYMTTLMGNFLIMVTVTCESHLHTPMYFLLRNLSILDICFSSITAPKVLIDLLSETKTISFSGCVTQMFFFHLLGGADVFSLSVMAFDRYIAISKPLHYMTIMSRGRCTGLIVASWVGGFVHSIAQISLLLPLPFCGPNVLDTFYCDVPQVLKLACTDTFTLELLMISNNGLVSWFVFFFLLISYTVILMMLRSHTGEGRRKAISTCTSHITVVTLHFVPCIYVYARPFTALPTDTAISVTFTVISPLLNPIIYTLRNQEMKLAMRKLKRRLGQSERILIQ
Outline: as §1

Odorant receptor agonist call, inactive:
CCCCCC(=O)C(C)C(C)=O (centres undefined), CC(CO)CS (centres undefined), CCCC(S)CCOC(C)=O (centres undefined), CC1=NC(C)C(C)S1 (centres undefined), CC1=C(O)C(=O)OC1C (centres undefined), CCCCC(S)C(C)CO (centres undefined), CC1CCCCCCCCCCCCC(=O)C1 (centres undefined), CC(=O)c1c(C)c([N+](=O)[O-])c(C(C)(C)C)c([N+](=O)[O-])c1C, CCCCCCC=CCCC=O, CC1=C(O)C(=O)C(C)O1 (centres undefined), Cc1cnc(C)c(C)n1, CCC1OC(C)=C(O)C1=O (centres undefined), CCC(S)C(C)CO (centres undefined), CCC1OC(=O)C(O)=C1C (centres undefined), CCCCCC(S)C(C)CO (centres undefined)

biological target: T1, OR4E2 (Homo sapiens) (UniProt Q8NGC2); conditions: stereoisomer not certain
T1 sequence (whole entry): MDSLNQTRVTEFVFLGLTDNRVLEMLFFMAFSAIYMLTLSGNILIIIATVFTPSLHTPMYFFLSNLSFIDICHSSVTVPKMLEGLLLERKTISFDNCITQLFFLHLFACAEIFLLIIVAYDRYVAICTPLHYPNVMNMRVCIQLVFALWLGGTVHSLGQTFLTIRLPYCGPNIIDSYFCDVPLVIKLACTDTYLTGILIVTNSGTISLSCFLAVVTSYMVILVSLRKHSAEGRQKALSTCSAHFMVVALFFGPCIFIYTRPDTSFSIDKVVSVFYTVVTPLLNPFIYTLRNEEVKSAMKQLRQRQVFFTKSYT
Outline: as §1

Odorant receptor agonist call, inactive:
CCCCCC(=O)C(C)C(C)=O (centres undefined), CC(CO)CS (centres undefined), CCCC(S)CCOC(C)=O (centres undefined), CC1=NC(C)C(C)S1 (centres undefined), CC1=C(O)C(=O)OC1C (centres undefined), CCCCC(S)C(C)CO (centres undefined), CC1CCCCCCCCCCCCC(=O)C1 (centres undefined), CC(=O)c1c(C)c([N+](=O)[O-])c(C(C)(C)C)c([N+](=O)[O-])c1C, CCCCCCC=CCCC=O, CC1=C(O)C(=O)C(C)O1 (centres undefined), Cc1cnc(C)c(C)n1, CCC1OC(C)=C(O)C1=O (centres undefined), CCC(S)C(C)CO (centres undefined), CCC1OC(=O)C(O)=C1C (centres undefined), CCCCCC(S)C(C)CO (centres undefined)

test system: T2, OR4E2 A119T; conditions: stereoisomer not certain
T2 sequence (whole entry): T1 sequence (whole entry) with V118M, A119T, Q234R
Outline: as §1

Odorant receptor agonist call, inactive:
CCCC(S)CCOC(C)=O (centres undefined), CC1=NC(C)C(C)S1 (centres undefined), CC1=C(O)C(=O)OC1C (centres undefined), CC1=C(O)C(=O)C(C)O1 (centres undefined), Cc1cnc(C)c(C)n1, CCC1OC(C)=C(O)C1=O (centres undefined), CCC1OC(=O)C(O)=C1C (centres undefined)

test system: T3, OR4E2; conditions: stereoisomer not certain
T3 sequence (whole entry): T1 sequence (whole entry) with V118M, Q234R
Outline: as §1

Odorant receptor agonist call, inactive:
CC(C)=CCCC(C)=CCO, CCCC(S)CCOC(C)=O (centres undefined), CC1=NC(C)C(C)S1 (centres undefined), CC1=C(O)C(=O)OC1C (centres undefined), CCCCCCC=CCCC=O, CC1=C(O)C(=O)C(C)O1 (centres undefined), Cc1cnc(C)c(C)n1, CCC1OC(C)=C(O)C1=O (centres undefined), CCC1OC(=O)C(O)=C1C (centres undefined)

biological target: T4, OR4F15 (Homo sapiens) (UniProt Q8NGB8); conditions: stereoisomer not certain
T4 sequence (whole entry): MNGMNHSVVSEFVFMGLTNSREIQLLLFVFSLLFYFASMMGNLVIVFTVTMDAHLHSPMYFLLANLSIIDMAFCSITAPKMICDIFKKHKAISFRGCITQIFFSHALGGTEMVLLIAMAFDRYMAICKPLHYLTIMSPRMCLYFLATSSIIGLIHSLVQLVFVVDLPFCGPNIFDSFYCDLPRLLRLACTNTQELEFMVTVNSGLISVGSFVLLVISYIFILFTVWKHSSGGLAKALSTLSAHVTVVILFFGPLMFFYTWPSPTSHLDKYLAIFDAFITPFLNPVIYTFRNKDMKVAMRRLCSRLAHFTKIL
Outline: as §1

Odorant receptor agonist call, inactive:
CCCCCC(=O)C(C)C(C)=O (centres undefined), CC(CO)CS (centres undefined), CCCC(S)CCOC(C)=O (centres undefined), CC1=NC(C)C(C)S1 (centres undefined), CC1=C(O)C(=O)OC1C (centres undefined), CCCCC(S)C(C)CO (centres undefined), CC1CCCCCCCCCCCCC(=O)C1 (centres undefined), CC(=O)c1c(C)c([N+](=O)[O-])c(C(C)(C)C)c([N+](=O)[O-])c1C, CCCCCCC=CCCC=O, CC1=C(O)C(=O)C(C)O1 (centres undefined), Cc1cnc(C)c(C)n1, CCC1OC(C)=C(O)C1=O (centres undefined), CCC(S)C(C)CO (centres undefined), CCC1OC(=O)C(O)=C1C (centres undefined), CCCCCC(S)C(C)CO (centres undefined)
